Reference: ChEMBL document CHEMBL4138082 (Eur J Med Chem, 2017)
Active and inactive are the calls of the source. The calls are words filed in the database; no cut-off is given here.

Experiments:
HepG2 [1] = assay: Cell cycle arrest in human HepG2 cells assessed as G2 phase accumulation at 0.25 uM after 48 hrs by propidium iodide staining based flow cytometry (reference value: 23.38%); assay type: functional
Method in brief: (§1)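 HepG-2 cells were plated and grown 24 h at 37 °C, then treated 48 h at 0, 0.0625, 0.125 or 0.25 µM, with 0.1% DMSO as control. Cells were fixed overnight in 70% ethanol at 4 °C, treated with RNase A and stained with propidium iodide. DNA content was measured by flow cytometry to give cell-cycle phase distribution.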

HepG2 [2] = assay: Induction of apoptosis in human HepG2 cells assessed as nuclear fragmentation at 0.0625 to 0.25 uM measured after 48 hrs by Hoechst 33258 staining based fluorescent microscopic analysis; assay type: functional, cell-based
HepG2 [3] = assay: Cell cycle arrest in human HepG2 cells assessed as S phase accumulation at 0.125 uM after 48 hrs in presence of hemoglobin by propidium iodide staining based flow cytometry (reference value: 36.40%); assay type: functional
HepG2 [4] = assay: Induction of apoptosis in human HepG2 cells assessed as viable cells at 0.0625 uM after 48 hrs by Annexin V-APC/7-AAD staining based flow cytometry (reference value: 91.07%); assay type: functional; settings: HepG2, 48 h, read-out: Activity
HepG2 [5] = assay: Downregulation of HO-2 expression in human HepG2 cells after 24 hrs by protein array assay; assay type: functional, cell-based
Method in brief: (§2)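 Lysates from HepG-2 cells treated 24 h were incubated overnight at 4 °C on a membrane array of 35 apoptosis-related proteins. A biotinylated detection antibody cocktail was then applied for 1 h at room temperature. Relative expression was read from chemiluminescent spots by densitometry.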

HepG2 [6] = assay: Downregulation of pro-caspase 3 level in human HepG2 cells up to 0.25 uM after 48 hrs by Western blot method; assay type: functional, cell-based
Method in brief: (§3)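 HepG-2 cells were exposed 48 h to 0, 0.0625, 0.125 or 0.25 µM and lysed on ice for 20 min. Equal protein loads were run on 12% SDS-PAGE and transferred to PVDF. Membranes were probed overnight at 4 °C with primary antibodies, then with HRP-conjugated secondaries, and detected by ECL chemiluminescence.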

HepG2 [7] = assay: Cell cycle arrest in human HepG2 cells assessed as G1 phase accumulation at 0.125 uM after 48 hrs by propidium iodide staining based flow cytometry (reference value: 32.74%); assay type: functional; method in brief: as §1
L02 = assay: Cytotoxicity against human L02 cells assessed as reduction in cell viability after 72 hrs by MTT assay; assay type: cell-based; settings: L02, 72 h
Method in brief: (§4)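 MTT assay. Cells were seeded and grown 24 h at 37 °C in 5% CO2, then exposed to compound or left untreated for 72 h. MTT (5 mg/mL stock) was added for 4 h and the formazan dissolved in DMSO. OD was read at 570 nm. IC50 is the concentration giving 50% growth inhibition, reported as mean ± SD of three independent experiments. Vehicle reference was 0.1% DMSO.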

HepG2 [8] = assay: Cell cycle arrest in human HepG2 cells assessed as G2 phase accumulation at 0.0625 uM after 48 hrs by propidium iodide staining based flow cytometry (reference value: 23.38%); assay type: functional; method in brief: as §1
HepG2 [9] = assay: Downregulation of Bcl-xl level in human HepG2 cells up to 0.25 uM after 48 hrs by Western blot method; assay type: functional, cell-based; method in brief: as §3
HepG2 [10] = assay: Cell cycle arrest in human HepG2 cells assessed as S phase accumulation at 0.0625 uM after 48 hrs by propidium iodide staining based flow cytometry (reference value: 43.88%); assay type: functional; method in brief: as §1
HepG2 [11] = assay: Induction of apoptosis in human HepG2 cells assessed as late apoptotic cells at 0.0625 uM after 48 hrs by […] based flow cytometry (reference value: 3.36%); assay type: functional
HepG2 [12] = assay: Cell cycle arrest in human HepG2 cells assessed as S phase accumulation at 0.0625 uM after 48 hrs in presence of hemoglobin by propidium iodide staining based flow cytometry (reference value: 36.40%); assay type: functional
HepG2 [13] = assay: Induction of apoptosis in human HepG2 cells assessed as early apoptotic cells at 0.125 uM after 48 hrs in presence of hemoglobin by Annexin V-APC/7-AAD staining based flow cytometry (reference value: 3.18%); assay type: functional
HepG2 [14] = assay: Cell cycle arrest in human HepG2 cells assessed as S phase accumulation at 0.125 uM after 48 hrs by propidium iodide staining based flow cytometry (reference value: 43.88%); assay type: functional; method in brief: as §1
HepG2 [15] = assay: Cell cycle arrest in human HepG2 cells assessed as G2 phase accumulation at 0.0625 uM after 48 hrs in presence of hemoglobin by propidium iodide staining based flow cytometry (reference value: 10.67%); assay type: functional
HT-29 = assay: Antiproliferative activity against human HT-29 cells after 72 hrs by MTT assay; assay type: functional, cell-based; settings: HT-29, 72 h; method in brief: as §4
[16] = Drug metabolism in human HepG2 cells assessed as NO release by measuring nitrite formation at 100 uM after 1 hr by Griess assay; assay type: ADME, cell-based; settings: hepg2, 1 h
Method in brief: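 HepG-2 or L-02 cells were exposed to 100 µM of each compound for 60 min and then harvested. Lysates were mixed with Griess reagent for 10 min at 37 °C and absorbance was read at 550 nm. NO release is expressed as nitrite, reported as mean ± SD of three independent experiments.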

HepG2 [17] = assay: Induction of apoptosis in human HepG2 cells assessed as viable cells at 0.125 uM after 48 hrs by Annexin V-APC/7-AAD staining based flow cytometry (reference value: 91.07%); assay type: functional; settings: HepG2, 48 h, read-out: Activity
HepG2 [18] = assay: Cell cycle arrest in human HepG2 cells assessed as S phase accumulation at 0.25 uM after 48 hrs by propidium iodide staining based flow cytometry (reference value: 43.88%); assay type: functional; method in brief: as §1
HepG2 [19] = assay: Induction of apoptosis in human HepG2 cells assessed as late apoptotic cells at 0.125 uM after 48 hrs in presence of hemoglobin by Annexin V-APC/7-AAD staining based flow cytometry (reference value: 3.36%); assay type: functional
HepG2 [20] = assay: Induction of apoptosis in human HepG2 cells assessed as early apoptotic cells at 0.0625 uM after 48 hrs in presence of hemoglobin by Annexin V-APC/7-AAD staining based flow cytometry (reference value: 3.18%); assay type: functional
HepG2 [21] = assay: Cell cycle arrest in human HepG2 cells assessed as G2 phase accumulation at 0.125 uM after 48 hrs by propidium iodide staining based flow cytometry (reference value: 23.38%); assay type: functional; method in brief: as §1
HepG2 [22] = assay: Cell cycle arrest in human HepG2 cells assessed as G2 phase accumulation at 0.125 uM after 48 hrs in presence of hemoglobin by propidium iodide staining based flow cytometry (reference value: 10.67%); assay type: functional
HepG2 [23] = assay: Cell cycle arrest in human HepG2 cells assessed as G1 phase accumulation at 0.25 uM after 48 hrs in presence of hemoglobin by propidium iodide staining based flow cytometry (reference value: 52.93%); assay type: functional
HepG2 [24] = assay: Downregulation of HO-1 expression in human HepG2 cells after 24 hrs by protein array assay; assay type: functional, cell-based; method in brief: as §2
HepG2 [25] = assay: Induction of apoptosis in human HepG2 cells assessed as cell population with intact mitochondrial membrane potential at 0.125 uM measured after 48 hrs by JC-1 staining based flow cytometry (reference value: 98.51%); assay type: functional
Method in brief: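 HepG-2 cells were exposed 48 h to 0.0625, 0.125 or 0.25 µM or to vehicle, then washed in PBS and stained with JC-1 in the dark. Red aggregate versus green monomer fluorescence was measured by flow cytometry to give the percentages of cells with healthy versus collapsed mitochondrial membrane potential.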

IC50 (HT-29): 0.16 µM | Drug metabolism [16]: 98.5 µM
SMILES: C[C@H]1CCC/C=C/[C@@H]2C[C@H](OC(=O)CCCC(=O)OCCOc3no[n+]([O-])c3S(=O)(=O)c3ccccc3)C[C@H]2[C@H](OC(=O)CCCC(=O)OCCOc2no[n+]([O-])c2S(=O)(=O)c2ccccc2)/C=C/C(=O)O1
Activity (HepG2 [1]): 2.67% | Activity (HepG2 [2]): Active | Activity (HepG2 [3]): 30.54% | viability at 0.0625 µM (HepG2 [4]): 82.1% | Activity (HepG2 [5]): Active | Activity (HepG2 [6]): Active | Activity (HepG2 [7]): 31.78% | IC50 (L02): 6 µM | Activity (HepG2 [8]): 18.96% | Activity (HepG2 [9]): Active | Activity (HepG2 [10]): 48.2% | Activity (HepG2 [11]): 11.76% | Activity (HepG2 [12]): 24.74% | Activity (HepG2 [13]): 3.49% | Activity (HepG2 [14]): 51.22% | Activity (HepG2 [15]): 7.2% | viability at 0.125 µM (HepG2 [17]): 63% | Activity (HepG2 [18]): 72.16% | Activity (HepG2 [19]): 9.87% | Activity (HepG2 [20]): 3.25% | Activity (HepG2 [21]): 17% | Activity (HepG2 [22]): 6.22% | Activity (HepG2 [23]): 72.34% | Activity (HepG2 [24]): Active | Activity (HepG2 [25]): 64.55%
